Laboratory results published in ChEMBL document CHEMBL1914430, “Synthesis of some new 1,3,5-trisubstituted pyrazolines bearing benzene sulfonamide as anticancer and anti-inflammatory agents” (Bioorg Med Chem Lett, 2011).

Columns and labels:
Format in all cases: functional
Rattus norvegicus [1] = assay: Antiinflammatory activity in Wistar rat assessed as inhibition of carrageenan-induced hind paw edema at 20 mg/kg, po administered 30 mins before carrageenan challenge measured after 3 hrs by plethysmometer
Summary of the method: (§1)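 Wistar rats of either sex, 150–175 g, fasted 16 h, n = 6 per group. Compound given orally at 20 mg/kg as a suspension in 1% CMC in water (10 mL/kg); controls got vehicle only. After 30 min, 0.1 mL of 1% carrageenan in saline was injected subplantar into the left hind paw. Paw volume was measured by plethysmometer at 0, 3 and 5 h. Inhibition = (1 − Vt/Vc) × 100, reported as mean ± SEM.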

Rattus norvegicus [2] = assay: Antiinflammatory activity in Wistar rat assessed as inhibition of carrageenan-induced hind paw edema at 20 mg/kg, po administered 30 mins before carrageenan challenge measured after 5 hrs by plethysmometer; summary of the method: as §1
RPMI-8226 = assay: Anticancer activity against human RPMI8226 cells assessed as cellular growth at 10 uM
Summary of the method: (§2)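 Primary single-dose screen at 10⁻⁵ M, run under the NCI Drug Evaluation Branch protocol against the full panel of about 60 human tumour lines. The lines come from leukaemia, melanoma, lung, colon, CNS, ovarian, renal, prostate and breast cancers. Read-out is cellular growth.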

A549 = assay: Anticancer activity against human A549 cells assessed as cellular growth at 10 uM
Summary of the method: (§3)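 Primary one-dose screen at 10⁻⁵ M, run per the NCI Drug Evaluation Branch protocol on the full panel of about 60 human tumor lines. The panel covers nine cancer types: leukemia, melanoma, lung, colon, CNS, ovarian, renal, prostate and breast.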

EKVX = assay: Anticancer activity against human EKVX cells assessed as cellular growth at 10 uM; summary of the method: as §3
HOP-62 = assay: Anticancer activity against human HOP62 cells assessed as cellular growth at 10 uM; summary of the method: as §3
HOP-92 = assay: Anticancer activity against human HOP92 cells assessed as cellular growth at 10 uM; summary of the method: as §3
NCI-H226 = assay: Anticancer activity against human NCI-H226 cells assessed as cellular growth at 10 uM; summary of the method: as §2
NCI-H23 = assay: Anticancer activity against human NCI-H23 cells assessed as cellular growth at 10 uM; summary of the method: as §2
NCI-H322M = assay: Anticancer activity against human NCI-H322M cells assessed as cellular growth at 10 uM; summary of the method: as §2
NCI-H460 = assay: Anticancer activity against human NCI-H460 cells assessed as cellular growth at 10 uM; summary of the method: as §2
NCI-H522 = assay: Anticancer activity against human NCI-H522 cells assessed as cellular growth at 10 uM; summary of the method: as §2
COLO 205 = assay: Anticancer activity against human COLO205 cells assessed as cellular growth at 10 uM; summary of the method: as §3
HCC 2998 = assay: Anticancer activity against human HCC2998 cells assessed as cellular growth at 10 uM; summary of the method: as §3
HCT-116 = assay: Anticancer activity against human HCT116 cells assessed as cellular growth at 10 uM; summary of the method: as §3
HCT-15 = assay: Anticancer activity against human HCT15 cells assessed as cellular growth at 10 uM; summary of the method: as §3
HT-29 = assay: Anticancer activity against human HT-29 cells assessed as cellular growth at 10 uM; summary of the method: as §3
KM12 = assay: Anticancer activity against human KM12 cells assessed as cellular growth at 10 uM; summary of the method: as §3
SW-620 = assay: Anticancer activity against human SW620 cells assessed as cellular growth at 10 uM
Summary of the method: (§4)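 NCI primary one-dose screen at 10⁻⁵ M against the ~60 human tumour cell line panel (leukemia, melanoma, lung, colon, CNS, ovarian, renal, prostate, breast). Read-out is cellular growth.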

SF-268 = assay: Anticancer activity against human SF268 cells assessed as cellular growth at 10 uM; summary of the method: as §2
SF-295 = assay: Anticancer activity against human SF295 cells assessed as cellular growth at 10 uM; summary of the method: as §2
SF-539 = assay: Anticancer activity against human SF539 cells assessed as cellular growth at 10 uM; summary of the method: as §2
SNB-19 = assay: Anticancer activity against human SNB19 cells assessed as cellular growth at 10 uM; summary of the method: as §2
SNB-75 = assay: Anticancer activity against human SNB75 cells assessed as cellular growth at 10 uM; summary of the method: as §2
U-251 = assay: Anticancer activity against human U251 cells assessed as cellular growth at 10 uM; summary of the method: as §4
LOX IMVI = assay: Anticancer activity against human LOXIMVI cells assessed as cellular growth at 10 uM; summary of the method: as §3
Malme-3M = assay: Anticancer activity against human MALME-3M cells assessed as cellular growth at 10 uM; summary of the method: as §3
M14 = assay: Anticancer activity against human M14 cells assessed as cellular growth at 10 uM; summary of the method: as §3
MDA-MB-435 = assay: Anticancer activity against human MDA-MB-435 cells assessed as cellular growth at 10 uM; summary of the method: as §3
SK-MEL-2 = assay: Anticancer activity against human SK-MEL-2 cells assessed as cellular growth at 10 uM; summary of the method: as §2
SK-MEL-28 = assay: Anticancer activity against human SK-MEL-28 cells assessed as cellular growth at 10 uM; summary of the method: as §2
SK-MEL-5 = assay: Anticancer activity against human SK-MEL-5 cells assessed as cellular growth at 10 uM; summary of the method: as §2
UACC-257 = assay: Anticancer activity against human UACC257 cells assessed as cellular growth at 10 uM; summary of the method: as §4
UACC-62 = assay: Anticancer activity against human UACC62 cells assessed as cellular growth at 10 uM; summary of the method: as §4
IGROV-1 = assay: Anticancer activity against human IGROV1 cells assessed as cellular growth at 10 uM; summary of the method: as §3
OVCAR-3 = assay: Anticancer activity against human OVCAR3 cells assessed as cellular growth at 10 uM; summary of the method: as §2
OVCAR-4 = assay: Anticancer activity against human OVCAR4 cells assessed as cellular growth at 10 uM; summary of the method: as §2
OVCAR-5 = assay: Anticancer activity against human OVCAR5 cells assessed as cellular growth at 10 uM; summary of the method: as §2
OVCAR-8 = assay: Anticancer activity against human OVCAR8 cells assessed as cellular growth at 10 uM; summary of the method: as §2
NCI/ADR-RES = assay: Anticancer activity against human NCI/ADR-RES cells assessed as cellular growth at 10 uM; summary of the method: as §2
SK-OV-3 = assay: Anticancer activity against human SKOV3 cells assessed as cellular growth at 10 uM; summary of the method: as §2
786-0 = assay: Anticancer activity against human 786-0 cells assessed as cellular growth at 10 uM; summary of the method: as §3
A498 = assay: Anticancer activity against human A498 cells assessed as cellular growth at 10 uM; summary of the method: as §3
ACHN = assay: Anticancer activity against human ACHN cells assessed as cellular growth at 10 uM; summary of the method: as §3
RXF 393 = assay: Anticancer activity against human RXF393 cells assessed as cellular growth at 10 uM; summary of the method: as §2
TK-10 = assay: Anticancer activity against human TK10 cells assessed as cellular growth at 10 uM; summary of the method: as §4
UO-31 = assay: Anticancer activity against human UO31 cells assessed as cellular growth at 10 uM; summary of the method: as §4
PC-3 = assay: Anticancer activity against human PC3 cells assessed as cellular growth at 10 uM; summary of the method: as §2
DU-145 = assay: Anticancer activity against human DU145 cells assessed as cellular growth at 10 uM; summary of the method: as §3
MCF7 = assay: Anticancer activity against human MCF7 cells assessed as cellular growth at 10 uM; summary of the method: as §3
MDA-MB-231 = assay: Anticancer activity against human MDA-MB-231 cells assessed as cellular growth at 10 uM; summary of the method: as §3
[3] = Anticancer activity against human Hs 578T cells assessed as cellular growth at 10 uM; summary of the method: as §3
BT-549 = assay: Anticancer activity against human BT549 cells assessed as cellular growth at 10 uM; summary of the method: as §3
T47D = assay: Anticancer activity against human T47D cells assessed as cellular growth at 10 uM; summary of the method: as §4
MDA-MB-468 = assay: Anticancer activity against human MDA-MB-468 cells assessed as cellular growth at 10 uM; summary of the method: as §2
SN12C = assay: Anticancer activity against human SN12C cells assessed as cellular growth at 10 uM; summary of the method: as §2

COc1ccc(C2CC(c3cc(Cl)c(C)cc3OC)=NN2c2ccc(S(N)(=O)=O)cc2)cc1OC (stereo not given)
inhibition in vivo at 20 mg/kg (Rattus norvegicus [1]): 31.6%
inhibition in vivo at 20 mg/kg (Rattus norvegicus [2]): 47.6%
Activity (RPMI-8226): 90.96%
Activity (A549): 73.23%
Activity (EKVX): 80.65%
Activity (HOP-62): 87.79%
Activity (HOP-92): 101.2%
Activity (NCI-H226): 81.27%
Activity (NCI-H23): 75.79%
Activity (NCI-H322M): 103.5%
Activity (NCI-H460): 89.78%
Activity (NCI-H522): 74.33%
Activity (COLO 205): 101.3%
Activity (HCC 2998): 99.94%
Activity (HCT-116): 56.66%
Activity (HCT-15): 75.93%
Activity (HT-29): 78.73%
Activity (KM12): 91.8%
Activity (SW-620): 93.6%
Activity (SF-268): 90.07%
Activity (SF-295): 122.81%
Activity (SF-539): 102.69%
Activity (SNB-19): 100.7%
Activity (SNB-75): 83.56%
Activity (U-251): 78.37%
Activity (LOX IMVI): 77.92%
Activity (Malme-3M): 101.32%
Activity (M14): 81.83%
Activity (MDA-MB-435): 95.83%
Activity (SK-MEL-2): 95.75%
Activity (SK-MEL-28): 108.41%
Activity (SK-MEL-5): 84.63%
Activity (UACC-257): 87.16%
Activity (UACC-62): 65.06%
Activity (IGROV-1): 79.08%
Activity (OVCAR-3): 103.3%
Activity (OVCAR-4): 87.79%
Activity (OVCAR-5): 70.62%
Activity (OVCAR-8): 73.83%
Activity (NCI/ADR-RES): 77.18%
Activity (SK-OV-3): 116.37%
Activity (786-0): 92.29%
Activity (A498): 111.51%
Activity (ACHN): 83.96%
Activity (RXF 393): 77.69%
Activity (TK-10): 112.95%
Activity (UO-31): 59.09%
Activity (PC-3): 52.25%
Activity (DU-145): 105.76%
Activity (MCF7): 80.37%
Activity (MDA-MB-231): 84.64%
Activity [3]: 100.69%
Activity (BT-549): 83.23%
Activity (T47D): 77.03%
Activity (MDA-MB-468): 94.62%
Activity (SN12C): 87.41%

COc1cc(C)c(Cl)cc1C1=NN(c2ccc(S(N)(=O)=O)cc2)C(c2cc(OC)c(OC)c(OC)c2)C1 (stereo not given)
inhibition in vivo at 20 mg/kg (Rattus norvegicus [1]): 34.2%
inhibition in vivo at 20 mg/kg (Rattus norvegicus [2]): 21.4%

COc1cc(C)c(Cl)cc1C1=NN(c2ccc(S(N)(=O)=O)cc2)C(/C=C/c2ccccc2)C1 (stereo not given)
inhibition in vivo at 20 mg/kg (Rattus norvegicus [1]): 55.3%
inhibition in vivo at 20 mg/kg (Rattus norvegicus [2]): 52.4%
